# ChEMBL document CHEMBL1135790, “2-Substituted 4-(thio)chromenone 6-O-sulfamates: potent inhibitors of human steroid sulfatase” (J Med Chem, 2002)
# Columns and labels:
# [1] = Rate constant of inactivation
# [2] = biological target: T1, Steryl-sulfatase (Homo sapiens, UniProt P08842); experiment: Inhibitory activity against purified human steroid sulfatase (STS)
# T1 sequence (P08842 whole entry): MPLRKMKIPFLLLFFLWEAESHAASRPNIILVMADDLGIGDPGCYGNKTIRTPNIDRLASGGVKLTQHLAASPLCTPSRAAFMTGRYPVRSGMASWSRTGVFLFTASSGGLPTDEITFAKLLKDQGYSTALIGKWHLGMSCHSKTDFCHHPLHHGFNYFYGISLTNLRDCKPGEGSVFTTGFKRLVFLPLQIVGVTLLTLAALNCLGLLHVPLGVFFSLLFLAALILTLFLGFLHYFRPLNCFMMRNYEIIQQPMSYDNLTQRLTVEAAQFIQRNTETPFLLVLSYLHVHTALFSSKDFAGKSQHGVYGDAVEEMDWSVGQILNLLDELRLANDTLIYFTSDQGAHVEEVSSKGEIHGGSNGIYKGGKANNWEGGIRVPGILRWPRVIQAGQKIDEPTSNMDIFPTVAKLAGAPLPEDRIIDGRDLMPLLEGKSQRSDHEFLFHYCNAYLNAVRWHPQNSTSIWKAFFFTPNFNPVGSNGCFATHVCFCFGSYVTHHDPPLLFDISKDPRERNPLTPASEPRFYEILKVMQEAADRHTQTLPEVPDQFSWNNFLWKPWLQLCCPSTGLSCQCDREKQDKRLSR
# Outline: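 Human STS from stably transfected recombinant CHO cells, microsomal fraction solubilized in Triton X-100 and purified by chromatography to >95%. Enzyme (0.6 units) mixed with 4-MUS, 0.75 mM before mixing, in 0.1 M Tris-HCl pH 7.5, 0.1% Triton. Compounds at graded concentrations from ethanol stocks (final ethanol ≤2%). Incubation 60 min, 37 °C. Stopped with 0.2 M NaOH. Fluorescence ex 355/em 448 nm. IC50 from nonlinear regression; mean of triplicates.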
# [3] = Inhibition constant as dissociation constant of the noncovalent (STS) enzyme-inhibitor complex; assay type: ADME
# Outline: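 Human placental microsomes (about 10 mg/mL protein) preincubated with inhibitor dilutions in 0.1 M Tris-HCl pH 7.5 for 1-20 min. Free inhibitor removed with dextran-coated charcoal. Residual activity measured in the supernatant with 4-MUS (1.5 mM before mixing), 20 min at 37 °C, stopped with NaOH, ex 355/em 460 nm. kapp from double-exponential fits. KI and kinact from a double-reciprocal plot of kapp against inhibitor concentration.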
# [4] = Ratio of kinact (rate constant of inactivation) to that of KI (inhibition constant) indicates efficacy of irreversible inhibition.
SMILES,kinact [1],IC50 [2],Ki [3],K inact/Ki [4]
CCCc1cc(=O)c2cc(OS(N)(=O)=O)ccc2o1,–,0.722 µM,–,–
NS(=O)(=O)Oc1ccc2c(=O)c(-c3ccccc3)coc2c1,–,0.437 µM,–,–
NS(=O)(=O)Oc1ccc2c(c1)C(O)CC(C13CC4CC(CC(C4)C1)C3)O2 (centres undefined),–,0.291 µM,–,–
NS(=O)(=O)Oc1ccc2oc(Cc3ccccc3)cc(=O)c2c1,–,1.62 µM,–,–
CC(C)(C)c1cc(=O)c2cc(OS(N)(=O)=O)ccc2o1,0.07 s⁻¹,0.022 µM,0.9 µM,–
NS(=O)(=O)Oc1ccc2c(c1)CCC(C1CCCCC1)O2 (centres undefined),0.016 s⁻¹,11.2 µM,32 µM,–
NS(=O)(=O)Oc1ccc2oc(C3CCCCCCCCCCC3)cc(=O)c2c1,0.04 s⁻¹,0.045 µM,1.1 µM,–
NS(=O)(=O)Oc1ccc2oc(CCc3ccccc3)cc(=O)c2c1,–,0.19 µM,–,–
NS(=O)(=O)Oc1ccc2c(c1)C(=O)CC(C13CC4CC(CC(C4)C1)C3)O2 (centres undefined),0.017 s⁻¹,0.14 µM,1.86 µM,–
NS(=O)(=O)Oc1ccc2c(c1)C(=O)CC(c1ccccc1)O2 (centres undefined),–,2.58 µM,–,–
CCCc1cc(=O)c2ccc(OS(N)(=O)=O)cc2o1,–,> 100 µM,–,–
NS(=O)(=O)Oc1ccc2oc(C3C4CC5CC3CC5C4)cc(=O)c2c1 (centres undefined),0.042 s⁻¹,0.011 µM,0.22 µM,–
NS(=O)(=O)Oc1ccc2sc(-c3ccccc3)cc(=O)c2c1,–,0.062 µM,–,–
CC1(C)C(c2cc(=O)c3cc(OS(N)(=O)=O)ccc3o2)C1(C)C,–,0.045 µM,–,–
NS(=O)(=O)Oc1ccc2c(=O)c(C3CCCCC3)coc2c1,0.07 s⁻¹,0.05 µM,1.2 µM,–
CC(C)(C)c1cc(=O)c2cc(OS(N)(=O)=O)ccc2s1,–,0.0056 µM,–,–
NS(=O)(=O)Oc1ccc2oc(C3CCCC3)cc(=O)c2c1,0.011 s⁻¹,0.134 µM,0.73 µM,–
CCCCCCCCC(C)(C)c1cc(=O)c2cc(OS(N)(=O)=O)ccc2o1,–,0.078 µM,–,–
NS(=O)(=O)Oc1ccc2oc(C3CCCCC3)cc(=O)c2c1,0.035 s⁻¹,0.062 µM,1 µM,–

# Further lines, results first:
kinact [1],IC50 [2],Ki [3],K inact/Ki [4],SMILES
0.02 s⁻¹,6.33 µM,24 µM,–,NS(=O)(=O)Oc1ccc2c(=O)cc(C3CCCCC3)oc2c1
–,1.62 µM,–,–,NS(=O)(=O)Oc1ccc2oc(/C=C/c3ccccc3)cc(=O)c2c1
0.115 s⁻¹,0.00034 µM,0.21 µM,–,NS(=O)(=O)Oc1ccc2sc(C34CC5CC(CC(C5)C3)C4)cc(=O)c2c1
–,0.28 µM,–,–,NS(=O)(=O)Oc1ccc2c(c1)C(=O)CC(C1CCCCC1)O2 (centres undefined)
0.074 s⁻¹,0.011 µM,0.5 µM,–,CCCCCC12CCC(c3cc(=O)c4cc(OS(N)(=O)=O)ccc4o3)(CC1)CC2
0.018 s⁻¹,24.3 µM,53.7 µM,–,NS(=O)(=O)Oc1ccc2c(c1)C(O)CC(C1CCCCC1)O2 (centres undefined)
0.006 s⁻¹,0.403 µM,1.7 µM,0.35 10e4 M-1 s-1,CCCCCCCCCc1cc(=O)c2cc(OS(N)(=O)=O)ccc2o1
–,0.672 µM,–,–,NS(=O)(=O)Oc1ccc2oc(-c3ccccc3)cc(=O)c2c1
